In brackets after ≈: the same amount, converted by molar mass. Activity calls are given as the source filed them. The calls are words filed in the database; no cut-off is given here.
Assays:
[1] = system: Hepatitis C virus; experiment: Antiviral activity against HCV genotype 2 by replicon assay; format: functional, organism-based, Hepacivirus hominis
[2] = Solubility of the compound at pH 7.4; format: physicochemical; details: buffer
[3] = Selectivity index, ratio of CC50 for human HuH7 cells to EC50 for 1 MOI of HCV genotype 2 infected in human HuH7 cells; set-up: species or system Huh-7
Summary of the method: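 The SI is CC50 divided by EC50. Both values come from 10-point dose-response curves (duplicates, quadruplicate measurements) in Huh-7 cells. CC50 is from cell growth inhibition.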

[4] = Half life in human liver microsomes; format: ADME, Microsome
[5] = system: Hepatitis C virus; experiment: Antiviral activity against HCV genotype 1 expressing envelope protein at 1 uM; format: functional, organism-based; details: Hepacivirus hominis
[6] = Cytotoxicity against human HuH7 cells assessed as growth inhibition; format: cell-based, Huh-7
Summary of the method: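 Compound toxicity is measured as inhibition of Huh-7 cell growth, run in parallel with the HCVcc infection assay. CC50 comes from 10-point dose-response curves, done in duplicate with quadruplicate measurements.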

[7] = Half life in rat liver microsomes; format: ADME, Microsome
[8] = system: Hepatitis C virus; experiment: Antiviral activity against 1 MOI of HCV genotype 2 infected in human HuH7 cells assessed as inhibition of viral RNA replication after 72 hrs by confocal microscopy; format: functional, organism-based, Hepacivirus hominis; details: genotype 2, Huh-7, 72 h
Summary of the method: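 Reporter virus is cell-culture-adapted full-length JFH-1 with GFP inserted in NS5A domain III; GFP fluorescence tracks viral RNA replication. Serially diluted compound added to naïve Huh-7 cells, then infected with HCVcc at MOI 1. Live cells imaged by automated confocal microscopy at 72 h post-infection. EC50 from 10-point dose-response curves, run in duplicate with quadruplicate measurements.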

| Compound | EC50 [1] | solubility [2] [µM] | half-life [4] [h] | half-life [7] [h] | EC50 [8] [µM] | Ratio CC50/EC50 [3] | Activity [5] | CC50 [6] [µM] |
| --- | --- | --- | --- | --- | --- | --- | --- | --- |
| Cc1ccc(-c2c(C)nn3c(NC4CCN(C(C)C)CC4)cc(C)nc23)cc1 | Not Active | 73 (≈ 27.6 µg/mL) | > 1 | > 1 | 0.28 | 31 | inactive | 8.8 |
| COCCCNc1cc(C)nc2c(-c3ccc(C)cc3)c(C)nn12 | – | – | – | – | 2.3 | 8.3 | – | 19 |
| Cc1cc(NC2CCN(C(C)C)CC2)n2nccc2n1 | – | – | – | – | 12 | 1 | – | 12 |
| Cc1ccc(-c2c(C)nn3c(NCCCN(C)C)cc(C)nc23)cc1 | – | 76 (≈ 25.6 µg/mL) | > 1 | 0.373 | 0.54 | 41 | inactive | 22 |

Continued by falling EC50 [8], values first:

| EC50 [1] | solubility [2] [µM] | half-life [4] [h] | half-life [7] [h] | EC50 [8] [µM] | Compound | Ratio CC50/EC50 [3] | Activity [5] | CC50 [6] [µM] |
| --- | --- | --- | --- | --- | --- | --- | --- | --- |
| – | – | – | – | 7.2 | Cc1ccc(-c2c(C)nn3c(NCCN(C)C)cc(C(F)(F)F)nc23)cc1 | 2.1 | – | 15 |
| – | – | – | – | 5.3 | Cc1ccc(-c2c(C)nn3c(NCCc4ccccc4)cc(C)nc23)cc1 | 1 | – | 5.2 |
| – | – | – | – | 2.8 | Cc1ccc(-c2c(C)nn3c(NCc4cccnc4)c4c(nc23)CCCC4)cc1 | 3.1 | – | 8.7 |
| – | – | – | – | 1 | Cc1ccc(-c2c(C)nn3c(NC4CCN(C)CC4)cc(C)nc23)cc1 | 18 | – | 18 |
